# Test results reported in ChEMBL document CHEMBL1140737, “Discovery of novel agonists and antagonists of the free fatty acid receptor 1 (FFAR1) using virtual screening” (J Med Chem, 2008).
# Calls of active or inactive are those of the source. No cut-off for these calls is given here.
# Experiments:
# [1] = molecular target: T1, Free fatty acid receptor 1 (Homo sapiens, UniProt O14842); test: Agonist activity at FFAR1 expressed in HEK-EM293 cells assessed as calcium influx by FLIPR assay; assay type: functional, cell-based; conditions: for Activity: HEK293
# T1 sequence (O14842 whole entry): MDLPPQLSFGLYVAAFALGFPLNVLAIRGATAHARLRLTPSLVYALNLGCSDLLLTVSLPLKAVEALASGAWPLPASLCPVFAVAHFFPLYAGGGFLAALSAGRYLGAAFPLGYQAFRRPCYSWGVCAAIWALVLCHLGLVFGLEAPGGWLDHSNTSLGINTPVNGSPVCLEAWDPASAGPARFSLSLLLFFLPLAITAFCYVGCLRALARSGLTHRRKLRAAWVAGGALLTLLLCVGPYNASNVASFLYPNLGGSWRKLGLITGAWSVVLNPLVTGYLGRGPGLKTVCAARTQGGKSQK
# [2] = molecular target: T1, Free fatty acid receptor 1; test: Activity at FFAR1 expressed in HEK-EM293 cells assessed as calcium influx relative to GW-9508 by FLIPR assay; assay type: functional, cell-based; design: concentration or dose not given beside the values; conditions: HEK293
# [3] = molecular target: T1, Free fatty acid receptor 1; test: Antagonist activity at FFAR1 expressed in HEK-EM293 cells assessed as inhibition calcium influx by FLIPR assay; assay type: functional, cell-based, HEK293
# [4] = molecular target: Free fatty acid receptor 1 (Homo sapiens, UniProt O14842, L186F); test: Activity at FFAR1 L186F mutant expressed in HEK-EM293 cells assessed as calcium influx by FLIPR assay; assay type: functional, cell-based, HEK293
# Chain of Free fatty acid receptor 1 (Homo sapiens, UniProt O14842, L186F) (O14842 whole entry L186F): as the sequence (O14842 whole entry) above, with L186F counted along it
# Procedure, shortened: (§1)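 Mutant or wild-type FFAR1 cDNA transiently transfected (lipofectamine LTX/PLUS) into HEK-EM 293 cells. Cells seeded at 60 000/well one day before, then loaded with Calcium4 dye in HEPES (20 mM)-buffered HBSS. Intracellular calcium flux read by FLIPR after agonist addition; EC50 from concentration-response curves.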
# [5] = molecular target: Free fatty acid receptor 1 (Homo sapiens, UniProt O14842, H137F); test: Activity at FFAR1 H137F mutant expressed in HEK-EM293 cells assessed as calcium influx by FLIPR assay; assay type: functional, cell-based, HEK293; procedure, shortened: as §1
# Chain of Free fatty acid receptor 1 (Homo sapiens, UniProt O14842, H137F) (O14842 whole entry H137F): as the sequence (O14842 whole entry) above, with H137F counted along it
# [6] = molecular target: T1, Free fatty acid receptor 1; test: Activity at FFAR1 expressed in HEK-EM293 cells assessed as calcium influx by FLIPR assay; assay type: functional, cell-based, HEK293
# [7] = molecular target: Free fatty acid receptor 1 (Homo sapiens, UniProt O14842, N244A); test: Activity at FFAR1 N244A mutant expressed in HEK-EM293 cells assessed as calcium influx by FLIPR assay; assay type: functional, cell-based, HEK293; procedure, shortened: as §1
# Chain of Free fatty acid receptor 1 (Homo sapiens, UniProt O14842, N244A) (O14842 whole entry N244A): as the sequence (O14842 whole entry) above, with N244A counted along it
# [8] = molecular target: Free fatty acid receptor 1 (Homo sapiens, UniProt O14842, H86F); test: Activity at FFAR1 H86F mutant expressed in HEK-EM293 cells assessed as calcium influx by FLIPR assay; assay type: functional, cell-based, HEK293; procedure, shortened: as §1
# Chain of Free fatty acid receptor 1 (Homo sapiens, UniProt O14842, H86F) (O14842 whole entry H86F): as the sequence (O14842 whole entry) above, with H86F counted along it
# [9] = molecular target: Free fatty acid receptor 1 (Homo sapiens, UniProt O14842, R183A); test: Activity at FFAR1 R183A mutant expressed in HEK-EM293 cells assessed as calcium influx by FLIPR assay; assay type: functional, cell-based, HEK293; procedure, shortened: as §1
# Chain of Free fatty acid receptor 1 (Homo sapiens, UniProt O14842, R183A) (O14842 whole entry R183A): as the sequence (O14842 whole entry) above, with R183A counted along it
# [10] = Antagonist activity at TRH receptor 1 expressed in HEK-EM293 cells assessed as inhibition of thyrotropin-releasing hormone-stimulated calcium influx at 30 uM by FLIPR assay; assay type: functional; conditions: HEK293
# Procedure, shortened: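 HEK-EM 293 cells stably expressing TRH-R1, grown with 200 µg/mL hygromycin and loaded with Calcium4. Pre-incubated with compound, up to 30 µM, then stimulated with TRH. Inhibition of the FLIPR calcium response measured.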
# [11] = molecular target: T1, Free fatty acid receptor 1; test: Antagonist activity at FFAR1 expressed in HEK-EM293 cells assessed as linoleic acid-stimulated calcium influx after 30 mins by FLIPR assay; assay type: functional, cell-based; conditions: HEK293
Activity [1],EC50 [1] [µM],Activity [2] [%],Compound,further results
inactive,–,–,O=C(O)CCN1C(=O)/C(=C\c2cccc3ccccc23)SC1=S,–
–,22.6,26,O=C(O)CCCN1C(=O)/C(=C\c2ccc(F)cc2)SC1=S,–
–,14.5,49,C=CCOc1ccc(CNc2cccc(C(=O)O)c2)cc1,–
–,16.8,44,O=C(O)CCCN1C(=O)/C(=C\c2ccco2)SC1=S,–
inactive,–,–,O=C(O)CCN1C(=O)/C(=C\c2c[nH]c3ccccc23)SC1=S,–
–,–,–,O=C(Nc1ccccc1)c1cccc(Oc2ccc([N+](=O)[O-])cc2)c1,IC50 [3]: 5.3 µM
–,15.1,40,COc1ccc(CSc2nnc(SCc3ccc(C(=O)O)cc3)s2)cc1,–
inactive,–,–,COc1ccc(CNC(=O)[C@H](C)c2ccc([N+](=O)[O-])cc2)cc1,–
–,3.6,100,O=C(O)CSc1nnc(SCc2cccc3ccccc23)s1,EC50 [4]: 0.97 µM; EC50 [5]: 4.3 µM; EC50 [6]: 1.8 µM; EC50 [7]: ≥ 100 µM; EC50 [8]: ≥ 100 µM; EC50 [9]: ≥ 100 µM
–,–,–,O=C(NCc1cccc(Oc2ccccc2)c1)c1ccc([N+](=O)[O-])cc1,IC50 [3]: 2.8 µM; inhibition at 30 µM [10]: 30%; Activity [11]: Active
inactive,–,–,O=C(c1ccccc1)c1ccc(NC(=O)c2ccccc2C(=O)O)cc1,–
–,19,43,O=C(O)CCCN1C(=O)/C(=C\c2cccs2)SC1=S,–
–,24.6,50,O=C(O)c1ccc(NCc2ccc3c(c2)OCO3)cc1,–
Active,–,–,O=C(O)CCCN1C(=O)/C(=C\c2ccc3c(c2)OCO3)SC1=S,–
–,8.2,52,O=C(O)c1cccc(NCc2cccc(OCc3ccccc3)c2)c1,–
inactive,–,–,O=C(O)CCN1C(=O)/C(=C\c2ccncc2)SC1=S,–
–,16.7,41,COC(=O)CSc1nnc(SCc2ccccc2)s1,–
inactive,–,–,O=C(Nc1ccc(OCc2ccccc2)cc1)c1cccc([N+](=O)[O-])c1,–
inactive,–,–,COc1ccc(CNC(=O)/C=C\c2ccc([N+](=O)[O-])cc2)cc1,–
–,7.6,59,O=C(O)CCCCCN1C(=O)/C(=C\c2cccs2)SC1=S,EC50 [4]: 3.2 µM; EC50 [5]: 7.8 µM; EC50 [6]: 6.6 µM; EC50 [7]: > 30 µM; EC50 [8]: > 10 µM; EC50 [9]: > 30 µM
–,16.1,56,O=C(O)c1ccc(NC(=O)c2ccc(C(=O)c3ccccc3)cc2)cc1,–
–,12.2,100,O=C(O)CCCCCN1C(=O)/C(=C\c2cccc3ccccc23)SC1=S,–
